What was measured:
[1] = Ratio of NMS/oxo-M apparent binding affinities (Kapp)
Summary of the method: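 Two rat cortical membrane binding assays, each in triplicate with at least four concentrations, Kapp corrected for radioligand occupancy. [3H]N-methylscopolamine (0.1 nM) run in 20 mM HEPES Krebs' buffer pH 7.4, 60 min at 30 °C. [3H]oxotremorine-M (3.0 nM) run in 20 mM HEPES pH 7.4, 40 min at 30 °C. Ratio taken as NMS Kapp over oxo-M Kapp.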

[2] = target: T1, Muscarinic acetylcholine receptor (Rattus norvegicus) (UniProt P08482+P08483+P08485+P08911+P10980); details: Cortex
[3] = target: T1, Muscarinic acetylcholine receptor (Rattus norvegicus); details: Cortex; remark: listed apart in the source
[4] = target: T1, Muscarinic acetylcholine receptor (Rattus norvegicus); assay: Percent inhibition of [3H]oxotremorine-M binding to Muscarinic acetylcholine receptor in rat cortex at a concentration of >10 uM
Summary of the method: (§1)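 Rat cortical membranes (male Sprague-Dawley, 250-300 g). Test compound at a single stated concentration; percent inhibition of specific binding is reported. [3H]-N-methylscopolamine (0.1 nM) in 20 mM HEPES Krebs' buffer pH 7.4, 60 min at 30 °C; [3H]oxotremorine-M (3.0 nM) in 20 mM HEPES buffer pH 7.4, 40 min at 30 °C. Ended by filtration.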

[5] = target: T1, Muscarinic acetylcholine receptor (Rattus norvegicus); assay: Percent inhibition of [3H]N-methylscopolamine (NMS) binding to Muscarinic acetylcholine receptor in rat cortex at a concentration of >100 uM; summary of the method: as §1
[6] = target: T1, Muscarinic acetylcholine receptor (Rattus norvegicus); assay: Apparent binding affinity at Muscarinic acetylcholine receptor by displacing [3H]oxotremorine-M in rat cortex; format: tissue-based
Summary of the method: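 Membranes from male Sprague-Dawley rat (250-300 g) cortex in 20 mM HEPES buffer pH 7.4; displacement of 3.0 nM [3H]oxotremorine-M, 40 min at 30 °C, ended by filtration onto polyethylenimine-presoaked GF/C filters. Triplicates, at least four concentrations per curve; apparent affinity constant corrected for radioligand occupancy, in µM, geometric mean of n experiments.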

[7] = target: T1, Muscarinic acetylcholine receptor (Rattus norvegicus); details: Cortex; remark: listed apart in the source
[8] = target: T1, Muscarinic acetylcholine receptor (Rattus norvegicus); details: Cortex; remark: listed apart in the source
[9] = target: T1, Muscarinic acetylcholine receptor (Rattus norvegicus); details: Cortex; remark: listed apart in the source
[10] = target: T1, Muscarinic acetylcholine receptor (Rattus norvegicus); assay: Apparent binding affinity at Muscarinic acetylcholine receptor, by displacing [3H]N-methylscopolamine (NMS) in rat cortex at a concentration of >100 uM; format: tissue-based
Summary of the method: (§2)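 Membranes from cortex of male Sprague-Dawley rats (250-300 g). Displacement curves with 0.1 nM [3H]-N-methylscopolamine in 20 mM HEPES Krebs' buffer pH 7.4, 60 min at 30 °C; or with 3.0 nM [3H]oxotremorine-M in 20 mM HEPES buffer pH 7.4, 40 min at 30 °C. Filtration read-out. Triplicates, at least four concentrations. Kapp corrected for radioligand occupancy; geometric mean of n experiments.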

[11] = target: T1, Muscarinic acetylcholine receptor (Rattus norvegicus); assay: Apparent binding affinity at Muscarinic acetylcholine receptor by displacing [3H]oxotremorine-M in rat cortex at a concentration of >10 uM; format: tissue-based; summary of the method: as §2

Compound	Ratio [1]	K app [3] [µM]	inhibition [4] [%]	inhibition [5] [%]	K app [6] [µM]	further results
C[N+](C)(C)CCOC(N)=O	4100	24	–	–	–	K app [2]: 0.0058 µM
CC1OCC2(CCCN(C)C2)O1 (stereo in doubt; 4a)	–	–	4	24	–	–
CCN1C(=O)CC2(CCN(C)CC2)C1=O	130	–	–	–	0.04	K app [7]: 5 µM
CC1OCC2(CCNCC2)O1 (stereo not drawn)	470	–	–	–	–	K app [8]: 0.092 µM; K app [9]: 43 µM
CCC1OCC2(CCN(C)CC2)O1 (stereo not drawn)	24	5.3	–	–	0.22	–
CC1OCC2(CCCNC2)O1 (stereo not drawn)	–	–	25	29	–	inhibition [10]: 20%; inhibition [11]: 13%
C[C@H]1OCC2(CN3CCC2CC3)O1 (stereo partly drawn)	140	4.9	–	–	0.035	–
CC1OCC2(CCCN(C)C2)O1 (stereo in doubt; 4b)	–	–	10	19	–	–

From ChEMBL document CHEMBL1124046, “2-Methyl-1,3-dioxaazaspiro[4.5]decanes as novel muscarinic cholinergic agonists” (J Med Chem, 1988)
